Tested on: Fibroblast
Experiment: Multiplex assay against human fibroblast
Type: toxicity, cell-based
Method in brief: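 At seeding, live cells were stained with Hoechst33342, BioTracker Green Microtubule Cytoskeleton Dye, MitoTracker Red and Annexin V Alexa Fluor 680. After compound addition they were imaged on a CQ1 microscope at 37°C and 5% CO2, and CellPathfinder machine-learning gating sorted them into Hoechst high-intensity objects or normal cells, with normal cells further split into healthy, pyknosed or fragmented nuclei and pyknosed cells into mitotic or apoptotic. Tubulin, mitochondrial-mass and membrane-permeability phenotypes are given as per cents of cells with healthy nuclei.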

[1] = 12 h, 1 µM, compound concentration 1 uM, replicate 1
[2] = 12 h, 1 µM, compound concentration 1 uM, replicate 2
[3] = 12 h, 10 µM, compound concentration 10 uM, replicate 1
[4] = 12 h, 10 µM, compound concentration 10 uM, replicate 2
[5] = 24 h, 1 µM, compound concentration 1 uM, replicate 1
[6] = 24 h, 1 µM, compound concentration 1 uM, replicate 2
[7] = 24 h, 10 µM, compound concentration 10 uM, replicate 1
[8] = 24 h, 10 µM, compound concentration 10 uM, replicate 2
[9] = 48 h, 1 µM, compound concentration 1 uM, replicate 1
[10] = 48 h, 1 µM, compound concentration 1 uM, replicate 2
[11] = 48 h, 10 µM, compound concentration 10 uM, replicate 1
[12] = 48 h, 10 µM, compound concentration 10 uM, replicate 2

COc1cc2nc(N3CCN(C(=O)c4ccco4)CC3)nc(N)c2cc1OC.Cl [PRAZOSIN HYDROCHLORIDE] was tested, and the “Population Apoptotic (%)” value [1] was 38%, the “Population Fragmented Nuclei (%)” value [1] was 22% and the “Population Healthy Nuclei (%)” value [1] was 57%. The “Population Hoechst High Intensity Objects (%)” value [1] was 1%, the “Population Membrane Permeable-Phenotype (%)” value [1] was 1% and the “Population Mitochondria Different-Phenotype (%)” value [1] was 1%. For the same compound, the “Population Mitotic Cells (%)” value [1] was 61%, the “Population Normal (%)” value [1] was 98% and the “Population Pyknosed Nuclei (%)” value [1] was 19%. The “Population Tubulin-Different-Phenotype (%)” value [1] was 26%, the “Total Cell Count” value [1] was 174 and the “Population Apoptotic (%)” value [2] was 49%. The “Population Fragmented Nuclei (%)” value [2] was 20%, the “Population Healthy Nuclei (%)” value [2] was 52% and the “Population Hoechst High Intensity Objects (%)” value [2] was 4%. For the same compound, the “Population Membrane Permeable-Phenotype (%)” value [2] was 5%, the “Population Mitochondria Different-Phenotype (%)” value [2] was 7% and the “Population Mitotic Cells (%)” value [2] was 50%. For the same compound, the “Population Normal (%)” value [2] was 95%, the “Population Pyknosed Nuclei (%)” value [2] was 27% and the “Population Tubulin-Different-Phenotype (%)” value [2] was 46%. For the same compound, the “Total Cell Count” value [2] was 194, the “Population Apoptotic (%)” value [3] was 44% and the “Population Fragmented Nuclei (%)” value [3] was 23%. The “Population Healthy Nuclei (%)” value [3] was 64%, the “Population Hoechst High Intensity Objects (%)” value [3] was 1% and the “Population Membrane Permeable-Phenotype (%)” value [3] was 0%. For the same compound, the “Population Mitochondria Different-Phenotype (%)” value [3] was 7%, the “Population Mitotic Cells (%)” value [3] was 56% and the “Population Normal (%)” value [3] was 98%. The “Population Pyknosed Nuclei (%)” value [3] was 12%, the “Population Tubulin-Different-Phenotype (%)” value [3] was 49% and the “Total Cell Count” value [3] was 198. The “Population Apoptotic (%)” value [4] was 31%, the “Population Fragmented Nuclei (%)” value [4] was 35% and the “Population Healthy Nuclei (%)” value [4] was 42%. The “Population Hoechst High Intensity Objects (%)” value [4] was 5%, the “Population Membrane Permeable-Phenotype (%)” value [4] was 9% and the “Population Mitochondria Different-Phenotype (%)” value [4] was 3%. For the same compound, the “Population Mitotic Cells (%)” value [4] was 68%, the “Population Normal (%)” value [4] was 94% and the “Population Pyknosed Nuclei (%)” value [4] was 21%. For the same compound, the “Population Tubulin-Different-Phenotype (%)” value [4] was 65%, the “Total Cell Count” value [4] was 155 and the “Population Apoptotic (%)” value [5] was 50%. The “Population Fragmented Nuclei (%)” value [5] was 20%, the “Population Healthy Nuclei (%)” value [5] was 63% and the “Population Hoechst High Intensity Objects (%)” value [5] was 2%. For the same compound, the “Population Membrane Permeable-Phenotype (%)” value [5] was 0%, the “Population Mitochondria Different-Phenotype (%)” value [5] was 2% and the “Population Mitotic Cells (%)” value [5] was 50%. The “Population Normal (%)” value [5] was 97%, the “Population Pyknosed Nuclei (%)” value [5] was 15% and the “Population Tubulin-Different-Phenotype (%)” value [5] was 28%. For the same compound, the “Total Cell Count” value [5] was 181, the “Population Apoptotic (%)” value [6] was 45% and the “Population Healthy Nuclei (%)” value [6] was 57%. The “Population Hoechst High Intensity Objects (%)” value [6] was 7%, the “Population Membrane Permeable-Phenotype (%)” value [6] was 12% and the “Population Mitochondria Different-Phenotype (%)” value [6] was 3%. The “Population Mitotic Cells (%)” value [6] was 54%, the “Population Normal (%)” value [6] was 92% and the “Population Pyknosed Nuclei (%)” value [6] was 21%. For the same compound, the “Population Tubulin-Different-Phenotype (%)” value [6] was 58%, the “Total Cell Count” value [6] was 185 and the “Population Apoptotic (%)” value [7] was 46%. The “Population Fragmented Nuclei (%)” value [7] was 23%, the “Population Healthy Nuclei (%)” value [7] was 69% and the “Population Hoechst High Intensity Objects (%)” value [7] was 3%. The “Population Membrane Permeable-Phenotype (%)” value [7] was 0%, the “Population Mitochondria Different-Phenotype (%)” value [7] was 6% and the “Population Mitotic Cells (%)” value [7] was 53%. The “Population Normal (%)” value [7] was 96%, the “Population Pyknosed Nuclei (%)” value [7] was 6% and the “Population Tubulin-Different-Phenotype (%)” value [7] was 45%. The “Total Cell Count” value [7] was 201, the “Population Apoptotic (%)” value [8] was 61% and the “Population Fragmented Nuclei (%)” value [8] was 35%. For the same compound, the “Population Healthy Nuclei (%)” value [8] was 49%, the “Population Hoechst High Intensity Objects (%)” value [8] was 7% and the “Population Membrane Permeable-Phenotype (%)” value [8] was 10%. For the same compound, the “Population Mitochondria Different-Phenotype (%)” value [8] was 11%, the “Population Mitotic Cells (%)” value [8] was 38% and the “Population Normal (%)” value [8] was 92%. For the same compound, the “Population Pyknosed Nuclei (%)” value [8] was 15%, the “Population Tubulin-Different-Phenotype (%)” value [8] was 73% and the “Total Cell Count” value [8] was 152. The “Population Apoptotic (%)” value [9] was 52%, the “Population Fragmented Nuclei (%)” value [9] was 24% and the “Population Healthy Nuclei (%)” value [9] was 62%. The “Population Hoechst High Intensity Objects (%)” value [9] was 3%, the “Population Membrane Permeable-Phenotype (%)” value [9] was 0% and the “Population Mitochondria Different-Phenotype (%)” value [9] was 1%. For the same compound, the “Population Mitotic Cells (%)” value [9] was 47%, the “Population Normal (%)” value [9] was 96% and the “Population Pyknosed Nuclei (%)” value [9] was 13%. The “Population Tubulin-Different-Phenotype (%)” value [9] was 22%, the “Total Cell Count” value [9] was 182 and the “Population Apoptotic (%)” value [10] was 66%. For the same compound, the “Population Fragmented Nuclei (%)” value [10] was 29%, the “Population Healthy Nuclei (%)” value [10] was 56% and the “Population Membrane Permeable-Phenotype (%)” value [10] was 8%. The “Population Mitochondria Different-Phenotype (%)” value [10] was 6%, the “Population Mitotic Cells (%)” value [10] was 33% and the “Population Pyknosed Nuclei (%)” value [10] was 14%. For the same compound, the “Population Tubulin-Different-Phenotype (%)” value [10] was 57%, the “Total Cell Count” value [10] was 197 and the “Population Apoptotic (%)” value [11] was 66%. The “Population Fragmented Nuclei (%)” value [11] was 25%, the “Population Healthy Nuclei (%)” value [11] was 68% and the “Population Hoechst High Intensity Objects (%)” value [11] was 1%. For the same compound, the “Population Membrane Permeable-Phenotype (%)” value [11] was 0%, the “Population Mitochondria Different-Phenotype (%)” value [11] was 4% and the “Population Mitotic Cells (%)” value [11] was 33%. The “Population Normal (%)” value [11] was 98%, the “Population Pyknosed Nuclei (%)” value [11] was 6% and the “Population Tubulin-Different-Phenotype (%)” value [11] was 32%. For the same compound, the “Total Cell Count” value [11] was 201, the “Population Apoptotic (%)” value [12] was 46% and the “Population Fragmented Nuclei (%)” value [12] was 42%. The “Population Healthy Nuclei (%)” value [12] was 49%, the “Population Hoechst High Intensity Objects (%)” value [12] was 5% and the “Population Membrane Permeable-Phenotype (%)” value [12] was 5%. The “Population Mitochondria Different-Phenotype (%)” value [12] was 5%, the “Population Mitotic Cells (%)” value [12] was 53% and the “Population Normal (%)” value [12] was 94%. For the same compound, the “Population Pyknosed Nuclei (%)” value [12] was 8%, the “Population Tubulin-Different-Phenotype (%)” value [12] was 48% and the “Total Cell Count” value [12] was 170.
